Measurements taken from ChEMBL document CHEMBL1828615, “Synthesis of a series of 3,4-methanoarginines as side-chain conformationally restricted analogues of arginine” (Bioorg Med Chem, 2011).

Experiments:
[1] = substrate: N=C(N)NCCC[C@H](N)C(=O)O; test: (§1) Ratio of Kcat to Km for mouse iNOS by Michaelis-Menten equation analysis
Method in brief: (§2)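 Murine iNOS kinetics used a hemoglobin capture assay at 30 °C, with no CaCl₂ or calmodulin. The mix held varied substrate concentrations, NADPH, 0.125 mg/mL ferrous hemoglobin-A₀ and H₄B in 100 mM HEPES (pH 7.5), and enzyme addition started it. Absorbance at 401 nm tracked NO-mediated hemoglobin oxidation. Km and kcat were obtained by nonlinear Michaelis–Menten regression of activity against substrate concentration.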

[2] = substrate: N=C(N)NC[C@H]1C[C@@H]1[C@H](N)C(=O)O; test: as §1; method in brief: as §2
[3] = substrate: N=C(N)NC[C@H]1C[C@H]1[C@H](N)C(=O)O; test: as §1; method in brief: as §2
[4] = substrate: N=C(N)NCCC[C@H](N)C(=O)O; test: (§3) Activity of mouse iNOS by Michaelis-Menten equation analysis; method in brief: as §2
[5] = substrate: N=C(N)NC[C@H]1C[C@@H]1[C@H](N)C(=O)O; test: as §3; method in brief: as §2
[6] = substrate: N=C(N)NC[C@H]1C[C@H]1[C@H](N)C(=O)O; test: as §3; method in brief: as §2
[7] = substrate: N=C(N)NCCC[C@H](N)C(=O)O; test: (§4) Ratio of Kcat to Km for bovine eNOS by Michaelis-Menten equation analysis; details: Bos taurus
Method in brief: (§5)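 Bovine eNOS run as a hemoglobin capture assay at 30 °C. The mix held varied substrate concentrations, 1.0 mM CaCl₂, 600 unit/mL calmodulin, NADPH, 0.125 mg/mL ferrous hemoglobin-A₀ and H₄B in 100 mM HEPES (pH 7.5). Enzyme addition started the reaction, and NO-driven hemoglobin oxidation was followed at 401 nm. Km and kcat came from a nonlinear Michaelis–Menten fit of activity versus substrate concentration.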

[8] = substrate: N=C(N)NC[C@H]1C[C@@H]1[C@H](N)C(=O)O; test: as §4; details: Bos taurus; method in brief: as §5
[9] = substrate: N=C(N)NC[C@H]1C[C@H]1[C@H](N)C(=O)O; test: as §4; details: Bos taurus; method in brief: as §5
[10] = substrate: N=C(N)NCCC[C@H](N)C(=O)O; test: (§6) Activity of bovine eNOS by Michaelis-Menten equation analysis; details: Bos taurus; method in brief: as §5
[11] = substrate: N=C(N)NC[C@H]1C[C@@H]1[C@H](N)C(=O)O; test: as §6; details: Bos taurus; method in brief: as §5
[12] = substrate: N=C(N)NC[C@H]1C[C@H]1[C@H](N)C(=O)O; test: as §6; details: Bos taurus; method in brief: as §5

Row | Protein | kcat/Km [1] | kcat/Km [2] | kcat/Km [3] | Km [4] | Km [5] | Km [6] | kcat/Km [7] | kcat/Km [8] | kcat/Km [9] | Km [10] | Km [11] | Km [12]
1 | Nitric oxide synthase, inducible (Mus musculus), P29477 (protein) MACPWKFLFKVKSYQSDLKEEKDINNNVKKTPCAVLSPTIQDDPKSHQNGSPQLLTGTAQNVPESLDKLHVTSTRPQYVRIKNWGSGEILHDTLHHKATSDFTCKSKSCLGSIMNPKSLTRGPRDKPTPLEELLPHAIEFINQYYGSFKEAKIEEHLARLEAVTKEIETTGTYQLTLDELIFATKMAWRNAPRCIGRIQWSNLQVFDARNCSTAQEMFQHICRHILYATNNGNIRSAITVFPQRSDGKHDFRLWNSQLIRYAGYQMPDGTIRGDAATLEFTQLCIDLGWKPRYGRFDVLPLVLQADGQDPEVFEIPPDLVLEVTMEHPKYEWFQELGLKWYALPAVANMLLEVGGLEFPACPFNGWYMGTEIGVRDFCDTQRYNILEEVGRRMGLETHTLASLWKDRAVTEINVAVLHSFQKQNVTIMDHHTASESFMKHMQNEYRARGGCPADWIWLVPPVSGSITPVFHQEMLNYVLSPFYYYQIEPWKTHIWQNEKLRPRRREIRFRVLVKVVFFASMLMRKVMASRVRATVLFATETGKSEALARDLATLFSYAFNTKVVCMDQYKASTLEEEQLLLVVTSTFGNGDCPSNGQTLKKSLFMLRELNHTFRYAVFGLGSSMYPQFCAFAHDIDQKLSHLGASQLAPTGEGDELSGQEDAFRSWAVQTFRAACETFDVRSKHHIQIPKRFTSNATWEPQQYRLIQSPEPLDLNRALSSIHAKNVFTMRLKSQQNLQSEKSSRTTLLVQLTFEGSRGPSYLPGEHLGIFPGNQTALVQGILERVVDCPTPHQTVCLEVLDESGSYWVKDKRLPPCSLSQALTYFLDITTPPTQLQLHKLARFATDETDRQRLEALCQPSEYNDWKFSNNPTFLEVLEEFPSLHVPAAFLLSQLPILKPRYYSISSSQDHTPSEVHLTVAVVTYRTRDGQGPLHHGVCSTWIRNLKPQDPVPCFVRSVSGFQLPEDPSQPCILIGPGTGIAPFRSFWQQRLHDSQHKGLKGGRMSLVFGCRHPEEDHLYQEEMQEMVRKRVLFQVHTGYSRLPGKPKVYVQDILQKQLANEVLSVLHGEQGHLYICGDVRMARDVATTLKKLVATKLNLSEEQVEDYFFQLKSQKRYHEDIFGAVFSYGAKKGSALEEPKATRL | 110000 M⁻¹ s⁻¹ | 99000 M⁻¹ s⁻¹ | 3000 M⁻¹ s⁻¹ | 9.5 µM | 20 µM | 582 µM |  |  |  |  |  | 
2 | Nitric oxide synthase 3 (Bos taurus), P29473 (protein) MGNLKSVGQEPGPPCGLGLGLGLGLCGKQGPASPAPEPSRAPAPATPHAPDHSPAPNSPTLTRPPEGPKFPRVKNWELGSITYDTLCAQSQQDGPCTPRCCLGSLVLPRKLQTRPSPGPPPAEQLLSQARDFINQYYSSIKRSGSQAHEERLQEVEAEVASTGTYHLRESELVFGAKQAWRNAPRCVGRIQWGKLQVFDARDCSSAQEMFTYICNHIKYATNRGNLRSAITVFPQRAPGRGDFRIWNSQLVRYAGYRQQDGSVRGDPANVEITELCIQHGWTPGNGRFDVLPLLLQAPDEAPELFVLPPELVLEVPLEHPTLEWFAALGLRWYALPAVSNMLLEIGGLEFSAAPFSGWYMSTEIGTRNLCDPHRYNILEDVAVCMDLDTRTTSSLWKDKAAVEINLAVLHSFQLAKVTIVDHHAATVSFMKHLDNEQKARGGCPADWAWIVPPISGSLTPVFHQEMVNYILSPAFRYQPDPWKGSATKGAGITRKKTFKEVANAVKISASLMGTLMAKRVKATILYASETGRAQSYAQQLGRLFRKAFDPRVLCMDEYDVVSLEHEALVLVVTSTFGNGDPPENGESFAAALMEMSGPYNSSPRPEQHKSYKIRFNSVSCSDPLVSSWRRKRKESSNTDSAGALGTLRFCVFGLGSRAYPHFCAFARAVDTRLEELGGERLLQLGQGDELCGQEEAFRGWAKAAFQASCETFCVGEEAKAAAQDIFSPKRSWKRQRYRLSTQAEGLQLLPGLIHVHRRKMFQATVLSVENLQSSKSTRATILVRLDTAGQEGLQYQPGDHIGICPPNRPGLVEALLSRVEDPPPPTESVAVEQLEKGSPGGPPPSWVRDPRLPPCTLRQALTFFLDITSPPSPRLLRLLSTLAEEPSEQQELETLSQDPRRYEEWKWFRCPTLLEVLEQFPSVALPAPLLLTQLPLLQPRYYSVSSAPNAHPGEVHLTVAVLAYRTQDGLGPLHYGVCSTWLSQLKTGDPVPCFIRGAPSFRLPPDPYVPCILVGPGTGIAPFRGFWQERLHDIESKGLQPAPMTLVFGCRCSQLDHLYRDEVQDAQERGVFGRVLTAFSREPDSPKTYVQDILRTELAAEVHRVLCLERGHMFVCGDVTMATSVLQTVQRILATEGDMELDEAGDVIGVLRDQQRYHEDIFGLTLRTQEVTSRIRTQSFSLQERHLRGAVPWAFDPPGPDTPGP |  |  |  |  |  |  | 73000 M⁻¹ s⁻¹ | 42000 M⁻¹ s⁻¹ | 920 M⁻¹ s⁻¹ | 1.1 µM | 3.6 µM | 163 µM
